We go through 10 molecules from ChEMBL document CHEMBL1641365, “Synthesis, in vitro and in vivo preliminary evaluation of anti-angiogenic properties of some pyrroloazaflavones” (Bioorg Med Chem, 2011).

Active and inactive are the calls of the source. No cut-off for these calls is given here. Bounds are passed on as bounds.

In experiment [1] the test system is HUVEC. Briefly: Growth inhibition of HUVEC cells after 20 hrs by MTT assay. In kind it is cell-based. Particulars: Homo sapiens. The essentials:
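Primary HUVECs, passages 2–4, were seeded at 2 × 10⁴ cells/cm². After 24 h they were exposed to a range of concentrations (10 to 10⁻⁵ µM). After 20 h, MTT (0.5 mg/mL) was read. IC50 is the concentration giving a 50% viability drop versus untreated cells; 10 µM was the top concentration. Values are means ± SD of at least three independent experiments.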

Experiment [2] concerns HUVEC. Briefly: Induction of apoptosis in HUVEC cells assessed as proapoptotic effect after 24 hrs by TUNEL assay. It is filed as functional, cell-based. The following applies: Homo sapiens.
Experiment [3] concerns HUVEC. The experiment can be described thus: Antiangiogenic activity against FGF2-induced in HUVEC cells assessed as inhibition of morphological change at 10^-2 uM after 18 hrs by capillary-like formation assay. In kind it is functional, cell-based. The following applies: Homo sapiens.
For experiment [4], the system named is HUVEC. The experiment can be described thus: Antiangiogenic activity against FGF2-induced in HUVEC cells assessed as inhibition of capillary-like formation at 10^-2 uM after 18 hrs by Matrigel assay. It is filed as functional, cell-based. The following applies: Homo sapiens.
The test system of experiment [5] is HUVEC. The experiment can be described thus: Inhibition of growth factor-induced angiogenesis in HUVEC cells assessed as inhibition of cell migration at 10^-2 uM after 4 hrs by fluorescence microscopy. Particulars: Homo sapiens. It is filed as functional, cell-based.
For another experiment, the system named is Mus musculus. Briefly: Antiangiogenic activity against FGF2-induced C57/BL6 mouse assessed as inhibition of angiogenesis at 0.01 uM, sc after 7 days by Matrigel plug assay. It is filed as functional, organism-based. The essentials:
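Matrigel with heparin, with or without FGF-2 200 ng/plug plus test agent 0.01 µM, injected subcutaneously into the dorsal area of C57/BL6 mice. Animals were killed after 7 days. Plugs were removed and steeped overnight at 4 °C in 0.1% Brij-35 in PBS. Hemoglobin content of the plugs was measured.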

The subject of experiment [6] is HUVEC. The experiment can be described thus: Inhibition of growth factor-induced angiogenesis in HUVEC cells assessed as inhibition of in cell migration at 10^-5 uM after 4 hrs by fluorescence microscopy. Particulars: Homo sapiens. In kind it is functional, cell-based.
Experiment [7] has as its system HUVEC. The experiment can be described thus: Antiangiogenic activity against FGF2-induced HUVEC assessed as inhibition of cell proliferation at 10^-5 uM after 24 hrs. The following applies: Homo sapiens. It is filed as functional, cell-based.
The test system of experiment [8] is HUVEC. Briefly: Antiangiogenic activity against FGF2-induced in HUVEC cells assessed as inhibition of capillary-like formation at 10^-5 uM after 18 hrs by Matrigel assay. It is filed as functional, cell-based. Particulars: Homo sapiens.
Experiment [9] concerns HUVEC. The experiment can be described thus: Antiangiogenic activity against FGF2-induced HUVEC assessed as inhibition of cell proliferation at 10^-2 uM after 24 hrs. The following applies: Homo sapiens. It is filed as functional, cell-based.
Experiment [10] has as its system HUVEC. Briefly: Antiangiogenic activity against FGF2-induced in HUVEC cells assessed as inhibition of morphological change at 10^-3 uM after 18 hrs by capillary-like formation assay. Particulars: Homo sapiens.
In experiment [11] the test system is HUVEC. Briefly: Antiangiogenic activity against FGF2-induced in HUVEC cells assessed as inhibition of morphological change at 10^-3 uM after 18 hrs by capillary-like formation assay. In kind it is functional, cell-based. Particulars: Homo sapiens.
Experiment [12] relates to HUVEC. Briefly: Antiangiogenic activity against FGF2-induced HUVEC assessed as inhibition of cell proliferation at 10^-3 uM after 24 hrs. In kind it is functional, cell-based. The following applies: Homo sapiens.
For experiment [13], the system named is HUVEC. Briefly: Antiangiogenic activity against FGF2-induced in HUVEC cells assessed as inhibition of capillary-like formation at 10^-3 uM after 18 hrs by Matrigel assay. In kind it is functional, cell-based. Particulars: Homo sapiens.
Experiment [14] concerns HUVEC. Briefly: Inhibition of growth factor-induced angiogenesis in HUVEC cells assessed as inhibition of cell migration at 10^-3 uM after 4 hrs by fluorescence microscopy. In kind it is functional, cell-based. Particulars: Homo sapiens.
For experiment [15], the system named is HUVEC. The experiment can be described thus: Inhibition of growth factor-induced angiogenesis in HUVEC cells assessed as inhibition of cell migration at 10^-4 uM after 4 hrs by fluorescence microscopy. It is filed as functional, cell-based. The following applies: Homo sapiens.
Experiment [16] deals with HUVEC. Briefly: Antiangiogenic activity against FGF2-induced HUVEC assessed as inhibition of cell proliferation at 10^-4 uM after 24 hrs. It is filed as functional, cell-based. Particulars: Homo sapiens.
The test system of experiment [17] is HUVEC. Briefly: Antiangiogenic activity against FGF2-induced in HUVEC cells assessed as inhibition of capillary-like formation at 10^-4 uM after 18 hrs by Matrigel assay. In kind it is functional, cell-based. The following applies: Homo sapiens.

In turn, `Oc1cc(-c2cccs2)nc2c1ccc1[nH]ccc12` registered an IC50 with HUVEC [1] of more than 10 µM.

Regarding `CCOC(=O)CCn1ccc2c3[nH]c(-c4ccccc4)cc(=O)c3ccc21`, the outcome in the experiment with HUVEC [2], in the experiment with HUVEC [3], in the experiment with HUVEC [4] and in the experiment on Mus musculus was Active. The molecule further yielded an IC50 with HUVEC [1] of 5.7 µM. Moreover, the inhibition entry with HUVEC [5] was “Active”.

Regarding `O=c1cc(-c2ccccc2)[nH]c2c1ccc1c2ccn1CC1CC1`, the result in the experiment with HUVEC [2], in the experiment on HUVEC [4] and in the experiment with Mus musculus was Active. Moreover, the outcome in the experiment on HUVEC [3] was inactive. This molecule had an IC50 with HUVEC [1] of 4.2 µM. The inhibition entry in the experiment with HUVEC [5] is “Active”.

For `CC[C@]1(O)C[C@@H]2CN(CCc3c([nH]c4ccccc34)[C@@](C(=O)OC)(c3cc4c(cc3OC)N(C)[C@H]3[C@@](O)(C(=O)OC)[C@H](OC(C)=O)[C@]5(CC)C=CCN6CC[C@]43[C@@H]65)C2)C1` [VINBLASTINE], the inhibition entry with HUVEC [6] is “Active”. The result with HUVEC [7] and with HUVEC [8] was Active. The molecule further showed an IC50 with HUVEC [1] of 0.049 µM.

Turning to `Cc1cc2c(ccc3c(=O)cc(-c4ccccc4)[nH]c32)[nH]1`, the half-maximal inhibitory concentration (IC50) in the experiment with HUVEC [1] is more than 10 µM.

`O=c1cc(-c2ccc[nH]2)[nH]c2c1ccc1[nH]ccc12` had an IC50 with HUVEC [1] of more than 10 µM.

For the molecule `COc1cccc(-c2cc(O)c3ccc4[nH]ccc4c3n2)c1`, the result in the experiment with HUVEC [2] and in the experiment with HUVEC [9] was Active. It took 5.8 µM to reach half-maximal inhibition in the experiment on HUVEC [1] (IC50). Also, in the experiment with HUVEC [5], the inhibition entry is “Active”.

On to `O=[N+]([O-])c1cccc(-c2cc(O)c3ccc4[nH]ccc4c3n2)c1`, for which the result in the experiment on HUVEC [10], in the experiment with HUVEC [2], with HUVEC [11], with HUVEC [12], in the experiment with HUVEC [13] and with Mus musculus was Active. Also, inhibition in the experiment on HUVEC [1] was half-maximal at 0.45 µM (IC50). Besides, the inhibition result with HUVEC [14] was “Active”.

For the molecule `CCn1ccc2c3[nH]c(-c4ccccc4)cc(=O)c3ccc21`, the outcome in the experiment with HUVEC [2] and in the experiment with HUVEC [4] was Active. In addition, the outcome in the experiment on HUVEC [3] was inactive. This molecule registered an IC50 in the experiment on HUVEC [1] of 8.1 µM. Also, in the experiment on HUVEC [5], the inhibition result is “Active”.

Consider `Oc1cc(-c2ccccc2)nc2c1ccc1[nH]ccc12`, for which, in the experiment with HUVEC [15], the inhibition result is “Active”. The result in the experiment on HUVEC [2], in the experiment with HUVEC [16], in the experiment on HUVEC [17] and in the experiment on Mus musculus was Active. The molecule also returned an IC50 in the experiment on HUVEC [1] of 0.043 µM.
